rRNA inh HTS – inhibitors of bacterial rRNA selective over humanized ribosomes. E. coli WT GFP vs humanized-ribosome RFP mutants, fluorescence, 24 h; hits give low values; DMSO median 0, no signal -100. GFP signal change (wild-type ribosome), % (test concentration not listed). 1.6% of 350,000 active;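 active = significant combined selectivity score with lowered wild-type GFP, culture density cut under 30%, mutant RFP and density less affected; inactive = any of these conditions unmet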
Cneo AK release – causes C. neoformans cell lysis; adenylate kinase release luminescence, 4 h; normalised: neutral wells 0, clomiphene wells 100; lysis activity, % at 15 µM; 0.2% of 360,000 active;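 active = mean lysis activity across replicates of at least 80%, whatever share of replicates individually reach that level; inactive = mean lysis activity below 80%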
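Test system: log-phase Cryptococcus neoformans yeast cells. Input: 5 × 10^6 yeast cells/mL. Medium: fresh YPD growth medium. Doses: single dose. Incubation: static 4 h at 37 °C with compound, 1 h detection. Measured by: luminescent adenylate kinase detection reagent. Read-out: signal increase indicating cell lysis. Benchmarks: Clomiphene.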
hiPSC survival – increases survival of single human iPS cells; survival enhancement, % at 20 µM; 0.044% of 360,000 active; hiPSC single-cell survival, ATPlite luminescence; 100% = ROCK inhibitor wells, 0% = DMSO; in the data active = survival enhancement above about 18%;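 also: cells exposed to compounds for 16 hours before the ATP read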
DAGLB inhibitor – blocks human DAGLB lipase activity | Q8NCG7 | HEK293T DAGLB membrane lysate, EnzChek fluorogenic substrate | inhibition, % at 5.17 µM | 0.059% of 340,000 active; in the data active = inhibition above about 34%;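 also: 0% = enzyme with vehicle and 100% = wells lacking enzyme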
Target sequence (Q8NCG7 whole entry, looked up): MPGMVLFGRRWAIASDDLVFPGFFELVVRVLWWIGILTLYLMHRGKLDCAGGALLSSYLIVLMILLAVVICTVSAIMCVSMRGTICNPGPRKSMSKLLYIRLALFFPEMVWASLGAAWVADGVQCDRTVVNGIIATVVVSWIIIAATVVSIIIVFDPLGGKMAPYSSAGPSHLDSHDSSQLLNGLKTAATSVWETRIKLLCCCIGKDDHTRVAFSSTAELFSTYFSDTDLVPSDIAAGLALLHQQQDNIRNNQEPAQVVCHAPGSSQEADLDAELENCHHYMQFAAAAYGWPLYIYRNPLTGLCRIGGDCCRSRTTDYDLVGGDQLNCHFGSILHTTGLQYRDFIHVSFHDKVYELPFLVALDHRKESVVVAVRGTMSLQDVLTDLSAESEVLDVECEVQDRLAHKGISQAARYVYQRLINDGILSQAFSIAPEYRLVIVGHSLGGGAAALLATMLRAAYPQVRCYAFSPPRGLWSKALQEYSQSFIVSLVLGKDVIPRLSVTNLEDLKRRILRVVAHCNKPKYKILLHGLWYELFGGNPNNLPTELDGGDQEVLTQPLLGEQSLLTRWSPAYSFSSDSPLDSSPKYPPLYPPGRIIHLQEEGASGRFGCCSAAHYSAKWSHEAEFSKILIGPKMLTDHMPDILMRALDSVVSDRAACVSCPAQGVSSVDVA
SKN-1 block – inhibitors of C. elegans SKN-1. C. elegans VP596 Pgst-4::GFP/RFP ratio, acrylamide-induced, 24 h. inhibition, % at 21.8 µM. 0.49% of 360,000 active. AID 624304;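 active = interference check ratio from 0.5 to 1.5 plus GFP to RFP signal ratio inhibition reaching or exceeding a fixed threshold, cut at about 30% in these data, passing the limit was not always enough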
MT1-MMP act inh – MT1-MMP (human) activation inhibition | HT1080 RFP-PRO-GFP cells, GFP/RFP ratio fluorescence, overnight; percent of plate control window, DMSO zero | AID 651647 | 0.061% of 360,000 active | P50281 | GFP/RFP ratio change, % at 20 µM;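 active = GFP/RFP ratio change of at least 30% with cell ATP level not reduced by more than half and red fluorescence within 50% of control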
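Assay system: HT1080 RFP-PRO-GFP cells. Benchmarks: DMSO vehicle wells and RFP-L50D-GFP reporter cell wells. Times: overnight cell settling, then overnight compound exposure, 37 °C, 5% CO2. Compound: 20 µM single dose, 1% DMSO. Read-out basis: GFP/RFP fluorescence ratio.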
* marks the source's active call; other numbers are inactive results; / = no result shown. In the library only some 1.8% were active in any assay of this set; here they are far more common.

SMILES | rRNA inh HTS | Cneo AK release | hiPSC survival | DAGLB inhibitor | SKN-1 block | MT1-MMP act inh
CCCC(=O)Nc1ccc2c(c1)C(=O)N(C)C[C@@H](OC)[C@@H](C)CN(Cc1cccc(F)c1)[C@H](C)CO2 | -4 | -4 | / | / | / | /
CCOC(=O)C(Oc1ccc2c(-c3ccc(OC)cc3)cc(=O)oc2c1C)c1ccccc1 (stereo not drawn) | / | 8 | 9 | -9 | 36* | -13
CC=Cc1ccc2n(c1=O)C[C@@H]1[C@@H](CO)[C@H](C(=O)N3CCc4ccccc4C3)N(C(=O)C3CC3)[C@H]21 (mixture of isomers) | 1 | 97* | / | / | / | /
C[C@H]1CN([C@@H](C)CO)C(=O)c2cc(-c3cncnc3)cnc2O[C@H]1CN(C)C(=O)c1ccccc1F | 0 | 90* | / | / | / | /
Cc1c(CN2CCCC(C(=O)Nc3cccc(-n4cccn4)c3)C2)cnn1C (stereo not drawn) | 13 | 0 | 0 | 0 | 36* | -2
CNC(=S)NC1CC2CCCC(C1)N2Cc1ccccc1OC (stereo not drawn) | -17* | 1 | 1 | -1 | -6 | 2
O=C(CN1CCCCC1)Nc1nc(-c2ccc(F)c(F)c2)cs1 | 5 | 4 | 1 | -4 | 27 | 2
Cn1c(N)c(C(=O)COC(=O)/C=C/c2ccccc2)c(=O)n(C)c1=O | -20* | -1 | 1 | -2 | -4 | 3
CCOc1ccc(NC(=S)NCc2ccco2)cc1 | -19* | / | 0 | 1 | 2 | 6
CCOc1ccc(NC(=S)NNC(=S)Nc2cccc(C(F)(F)F)c2)cc1 | -28* | / | 0 | 9 | -6 | 2
Cc1noc(C)c1NC(=O)N[C@@H]1CC[C@H](CCNC(=O)C2CCCCC2)O[C@H]1CO | 0 | 1 | / | / | / | /
O=C(Nc1nccs1)[C@H]1[C@H](CO)[C@H]2Cn3c(ccc(-c4ccccc4)c3=O)[C@H]2N1CC1CCCC1 | -16 | 4 | / | / | / | /
Clc1ccc(-c2cn(-c3ccc(Cl)cc3)c3[n+]2CCCCC3)cc1 | -46* | / | 0 | -1 | -7 | 1
Cc1c(C(=O)N(C)c2ccc(Cl)cc2)cnn1-c1ccccc1 | -12 | 0 | 0 | -8 | 38* | 1
Clc1ccc2c(c1)c1cc(Cl)ccc1n2CN1CCOCC1 | / | -1 | -2 | -7 | 33* | 3
CCOC(=O)N1CCN(CC(=O)Nc2c(C(=O)OC)[nH]c3cccc(Cl)c23)CC1 | -15* | / | -1 | -1 | -25 | -4
CCc1cccc(C)c1N=Cc1c(O)c2ccccc2oc1=O | -24* | -1 | 0 | -7 | -13 | -11
C[C@@H]1CN([C@@H](C)CO)C(=O)c2cc(NS(=O)(=O)c3cn(C)cn3)ccc2O[C@@H]1CN(C)C(=O)Nc1cccc2ccccc12 | 2 | 90* | / | / | / | /
COc1ccc(NC(=O)COC(=O)CCCOc2ccc(Cl)cc2Cl)cc1 | -4 | / | 4 | -8 | 12 | 5
CCCNC(=O)N1CC2(C1)[C@@H](c1ccccc1)[C@H](CO)N2Cc1ccc(F)cc1 | 0 | / | / | / | / | /
O=C(Nc1ccc(N2CCOCC2)cc1)c1ccc([N+](=O)[O-])o1 | -19* | 1 | -1 | 3 | 27 | 4
C[C@H]1CN([C@@H](C)CO)C(=O)c2cc(NS(=O)(=O)c3cn(C)cn3)ccc2O[C@@H]1CN(C)Cc1ccc(-c2ccccc2)cc1 | 0 | 5 | / | / | / | /
COc1ccc(CNC(=O)C[C@@H]2C[C@H]3c4cc(NC(=O)CN(C)C)ccc4O[C@H]3[C@@H](CO)O2)cc1 | 7 | 4 | / | / | / | /
CO[C@@H]1CN(C)C(=O)c2ccc(NS(C)(=O)=O)cc2OC[C@@H](C)N(Cc2ccccc2)C[C@H]1C | 1 | / | / | / | / | /
CC(C)(C)C(=O)c1sc(Nc2ccccc2)nc1N | -39* | -7 | 0 | 4 | 18 | -13
SMILES | rRNA inh HTS | Cneo AK release | hiPSC survival | DAGLB inhibitor | SKN-1 block | MT1-MMP act inh
COc1ccc(C(=O)C(CN2CCCC2)c2ccccc2)cc1 (stereo not drawn) | / | -2 | -4 | 4 | 2 | 1
CCCCn1c(NC(=O)c2ccccc2Cl)c(C#N)c2nc3ccccc3nc21 | / | 0 | -1 | 17 | 33 | -131
C/C=C/c1ccc([C@H]2[C@@H](CO)N(C(C)=O)C23CN(C(=O)NC2CCCC2)C3)cc1 | 0 | / | / | / | / | /
COc1ccc(N(C)S(=O)(=O)c2cccc(C(=O)NC3CCCC3)c2)cc1 | -26 | 1 | 0 | -2 | 19 | -26
C[C@H](O)[C@@H]1CN2CCc3c([nH]c4ccc(-c5ccc6c(c5)OCO6)cc34)[C@@H]2C[C@@H]1N(C)C(=O)NC1CCCCC1 | -52* | / | -2 | -1 | 2 | 6
O=C(CSc1ccccn1)N/N=C/c1cc([N+](=O)[O-])ccc1O | -19* | / | 0 | 4 | 5 | 1
CC1CC(C)CN(C(=O)COC(=O)CN2C(=O)c3ccccc3C2=O)C1 (stereo not drawn) | 7 | 6 | -2 | -2 | 7 | 0
CN1C(=O)/C(=C\c2ccccc2OCc2ccccc2)SC1=S | 6 | 1 | -1 | 1 | 0 | 1
O=C(O)c1cc(NN=C2c3ccccc3-c3ccccc32)ccc1Cl | -48 | -1 | 0 | 13 | 5 | 1
OC(c1ccccc1)(c1nc(-c2ccc(Cl)cc2)cs1)C(F)(F)F (stereo not drawn) | -58 | -1 | 5 | / | 15 | 0
COCCNC(=O)[C@H]1[C@H](CO)[C@H]2Cn3c(ccc(-c4ccccc4F)c3=O)[C@H]2N1C(=O)C1CC1 | 3 | -5 | / | / | / | /
CNC[C@@H]1Oc2c(NC(C)=O)cccc2C(=O)N(C)C[C@H]1C | 2 | / | / | / | / | /
O=[N+]([O-])c1ccc2nc(NN=Cc3ccc(O)cc3)sc2c1 | -12* | 0 | 3 | 11 | -5 | 4
CCOC(=O)Nc1nc(-c2ccc(Cl)cc2Cl)cs1 | / | / | 0 | -5 | 57* | -1
COc1ccc(CC(=O)OCC(=O)Nc2cccc(Br)c2)cc1 | 4 | / | 0 | 0 | 0 | 0
C/C(=N/Nc1ccc(C(=O)O)cc1)c1ccc2c(c1)Nc1ccccc1S2 | -17 | / | 1 | 11 | -1 | 5
CNC[C@H]1Oc2ncc(C#CCC(C)C)cc2C(=O)N([C@H](C)CO)C[C@H]1C | 3 | 90* | / | / | / | /
CCCN1[C@H](C(=O)N2CCCCC2)[C@@H](CO)[C@@H]2Cn3c(cccc3=O)[C@@H]21 | 0 | 0 | / | / | / | /
